# Measurements as given in ChEMBL document CHEMBL1949520, “Synthesis of terphenyl benzimidazoles as tubulin polymerization inhibitors” (2012).
# Activity calls are given as the source filed them. No cut-off for these calls is given here.
# Experiments:
# [1] = Growth inhibition of human Gurav cells by SRB assay; assay type: functional
# PC-3 = assay: Growth inhibition of human PC3 cells by SRB assay; assay type: functional
# A549 [2] = assay: Cell cycle arrest in human A549 cells assessed as accumulation at G2/M phase at 5 uM after 48 hrs by propidium iodide staining-based flow cytometric analysis; assay type: functional
# Procedure, shortened: (§1)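 A549 cells treated 48 h (5 μM test agents; 1 μM standard), trypsin-EDTA harvest, PBS wash, fixed in ice-cold 70% ethanol at 4 °C for 30 min, then stained 30 min at room temperature in the dark with propidium iodide/trisodium citrate/Triton X-100 solution. DNA content by flow cytometry; G2/M fraction compared with untreated control.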
# ZR-75-1 = assay: Growth inhibition of human ZR-75-1 cells by SRB assay; assay type: functional
# MCF7 = assay: Growth inhibition of human MCF7 cells by SRB assay; assay type: functional
# COLO 205 = assay: Growth inhibition of human COLO205 cells by SRB assay; assay type: functional
# A549 [3] = assay: Growth inhibition of human A549 cells by SRB assay; assay type: functional
# KB = assay: Growth inhibition of human KB cells by SRB assay; assay type: functional
# SiHa = assay: Growth inhibition of human SiHa cells by SRB assay; assay type: functional
# [4] = Growth inhibition of human DWD cells by SRB assay; assay type: functional
# A2780 = assay: Growth inhibition of human A2780 cells by SRB assay; assay type: functional
# Bos taurus = species on record: Bos taurus; assay: Inhibition of bovine tubulin polymerization after 1 hr at 1 min interval by fluorescence assay
# Procedure, shortened: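 Bovine brain tubulin, 2 mg/mL, in PEM buffer (80 mM PIPES, 0.5 mM EGTA, 2 mM MgCl2, pH 6.9) with fluorescent reporter, compounds at 3 μM, 37 °C. Reaction started by adding 1 mM GTP. Polymerization followed as fluorescence gain (ex 360/em 420 nm), read every 1 min for 1 h. Nocodazole as positive control.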
# A549 [5] = assay: Inhibition of alpha-tubulin in human A549 cells assessed as ratio of free to polymerized tubulin at 5 uM after 24 hrs by densitometric analysis relative to control; assay type: cell-based
# Procedure, shortened: (§2)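 A549 cells exposed 24 h (5 μM test agents; 1 μM nocodazole or taxol). Spun 15000g, 30 min, 22 °C to give soluble and polymerized fractions. α-Tubulin Western blot; band densitometry as soluble/polymerized ratio.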
# HOP-62 = assay: Growth inhibition of human HOP62 cells by SRB assay; assay type: functional
# A549 [6] = assay: Inhibition of alpha-tubulin in human A549 cells assessed as ratio of free to polymerized tubulin at 1 uM after 24 hrs by densitometric analysis relative to control; assay type: cell-based; procedure, shortened: as §2
# A549 [7] = assay: Cell cycle arrest in human A549 cells assessed as accumulation at G2/M phase at 1 uM after 48 hrs by propidium iodide staining-based flow cytometric analysis relative to control; assay type: functional; procedure, shortened: as §1
smiles,measurement,setting,value
Oc1ccc(-c2ccc(-c3ccc(-c4nc5c(O)cccc5[nH]4)cc3)cc2)cc1,GI50,[1],0.19 µM
same,GI50,PC-3,0.19 µM
same,Activity,A549 [2],Active
same,GI50,ZR-75-1,2.65 µM
same,GI50,MCF7,0.19 µM
same,GI50,COLO 205,2.6 µM
same,GI50,A549 [3],0.17 µM
same,GI50,KB,3.19 µM
same,GI50,SiHa,2.41 µM
same,GI50,[4],2.7 µM
same,GI50,A2780,2.92 µM
same,inhibition,Bos taurus,36.3%
same,fold change (FC),A549 [5],1.1
same,GI50,HOP-62,2.41 µM
COc1cc(-c2ccc(-c3ccc(-c4nc5cc(C)ccc5[nH]4)cc3)cc2)cc(OC)c1OC,GI50,[1],0.17 µM
same,GI50,PC-3,0.18 µM
same,Activity,A549 [2],Active
same,GI50,ZR-75-1,0.19 µM
same,GI50,MCF7,0.17 µM
same,GI50,COLO 205,0.19 µM
same,GI50,A549 [3],< 0.1 µM
same,GI50,KB,2.11 µM
same,GI50,SiHa,0.17 µM
same,GI50,[4],0.17 µM
same,GI50,A2780,0.19 µM
same,inhibition,Bos taurus,48.8%
same,fold change (FC),A549 [5],1.3
same,GI50,HOP-62,2.37 µM
COC(=O)Nc1nc2cc(C(=O)c3cccs3)ccc2[nH]1,fold change (FC),A549 [6],1.5
same,Activity,A549 [7],Active
same,inhibition,Bos taurus,58.9%
Oc1cccc2[nH]c(-c3ccc(-c4ccc(-c5cccc(Cl)c5)cc4)cc3)nc12,GI50,[1],2.31 µM
same,GI50,PC-3,2.56 µM
same,GI50,ZR-75-1,2.41 µM
same,GI50,MCF7,3.42 µM
same,GI50,COLO 205,8.6 µM
same,GI50,A549 [3],2.4 µM
same,GI50,KB,2.28 µM
same,GI50,SiHa,8.4 µM
same,GI50,[4],2.1 µM
same,GI50,A2780,2.8 µM
same,GI50,HOP-62,2.26 µM
Oc1ccc(-c2ccc(-c3ccc(-c4nc5ccccc5[nH]4)cc3)cc2)cc1,GI50,[1],100 µM
same,GI50,PC-3,47 µM
same,GI50,ZR-75-1,100 µM
same,GI50,MCF7,30.5 µM
same,GI50,COLO 205,100 µM
same,GI50,A549 [3],33.1 µM
same,GI50,KB,41 µM
same,GI50,SiHa,33.3 µM
same,GI50,[4],46.3 µM
same,GI50,A2780,36 µM
same,GI50,HOP-62,47.2 µM
Oc1cccc2[nH]c(-c3ccc(-c4ccc(-c5ccccc5)cc4)cc3)nc12,GI50,[1],1.11 µM
same,GI50,PC-3,1.24 µM
same,GI50,ZR-75-1,35.6 µM
same,GI50,MCF7,2.2 µM
same,GI50,COLO 205,1.21 µM
same,GI50,A549 [3],8.32 µM
same,GI50,KB,4.01 µM
same,GI50,SiHa,9.71 µM
same,GI50,[4],9.68 µM
same,GI50,A2780,41 µM
same,GI50,HOP-62,9.04 µM
COc1cc(-c2ccc(-c3ccc(-c4nc5ccccc5[nH]4)cc3)cc2)cc(OC)c1OC,GI50,[1],7.1 µM
same,GI50,PC-3,9.72 µM
same,GI50,ZR-75-1,9.71 µM
same,GI50,MCF7,6.38 µM
same,GI50,COLO 205,8.32 µM
same,GI50,A549 [3],2.11 µM
same,GI50,KB,2.98 µM
same,GI50,SiHa,4.98 µM
same,GI50,[4],8.01 µM
same,GI50,A2780,9.21 µM
same,GI50,HOP-62,9.43 µM
CC(=O)O[C@H]1C(=O)[C@@]2(C)[C@H]([C@H](OC(=O)c3ccccc3)[C@]3(O)C[C@H](OC(=O)[C@H](O)[C@@H](NC(=O)c4ccccc4)c4ccccc4)C(C)=C1C3(C)C)[C@]1(OC(C)=O)CO[C@@H]1C[C@@H]2O,fold change (FC),A549 [6],0.5
COc1cc(-c2ccc(-c3ccc(-c4nc5c(O)cccc5[nH]4)cc3)cc2)cc(OC)c1OC,GI50,[1],0.17 µM
same,GI50,PC-3,0.17 µM
same,Activity,A549 [2],Active
same,GI50,ZR-75-1,0.19 µM
same,GI50,MCF7,< 0.1 µM
same,GI50,COLO 205,0.19 µM
same,GI50,A549 [3],< 0.1 µM
same,GI50,KB,2.11 µM
same,GI50,SiHa,0.17 µM
same,GI50,[4],0.19 µM
same,GI50,A2780,0.17 µM
same,inhibition,Bos taurus,98.3%
same,fold change (FC),A549 [5],1.4
same,GI50,HOP-62,0.19 µM
c1ccc(-c2ccc(-c3ccc(-c4nc5ccccc5[nH]4)cc3)cc2)cc1,GI50,[1],100 µM
same,GI50,PC-3,41.2 µM
same,GI50,ZR-75-1,100 µM
same,GI50,MCF7,39.2 µM
same,GI50,COLO 205,100 µM
same,GI50,A549 [3],41.2 µM
same,GI50,KB,39.7 µM
same,GI50,SiHa,100 µM
same,GI50,[4],100 µM
same,GI50,A2780,32.1 µM
same,GI50,HOP-62,100 µM
COc1ccc(-c2ccc(-c3ccc(-c4nc5c(O)cccc5[nH]4)cc3)cc2)cc1OC,GI50,[1],1.11 µM
same,GI50,PC-3,1.24 µM
same,GI50,ZR-75-1,2.11 µM
same,GI50,MCF7,0.19 µM
same,GI50,COLO 205,1.32 µM
same,GI50,A549 [3],1.31 µM
same,GI50,KB,2.71 µM
same,GI50,SiHa,1.11 µM
same,GI50,[4],1.4 µM
same,GI50,A2780,2.71 µM
same,GI50,HOP-62,2.21 µM
COc1ccc(-c2ccc(-c3ccc(-c4nc5cc(C)ccc5[nH]4)cc3)cc2)cc1,GI50,[1],9.27 µM
same,GI50,PC-3,100 µM
same,GI50,ZR-75-1,41.1 µM
same,GI50,MCF7,3.11 µM
same,GI50,COLO 205,100 µM
same,GI50,A549 [3],6.33 µM
same,GI50,KB,28.3 µM
same,GI50,SiHa,21.2 µM
same,GI50,[4],100 µM
same,GI50,A2780,2.11 µM
same,GI50,HOP-62,36.3 µM
Oc1cccc2[nH]c(-c3ccc(-c4ccc(-c5ccc(F)cc5)cc4)cc3)nc12,GI50,[1],2.86 µM
same,GI50,PC-3,15.3 µM
same,GI50,ZR-75-1,6.32 µM
same,GI50,MCF7,3.01 µM
same,GI50,COLO 205,1.22 µM
same,GI50,A549 [3],0.17 µM
same,GI50,KB,6.92 µM
same,GI50,SiHa,9.1 µM
same,GI50,[4],22.2 µM
same,GI50,A2780,41.2 µM
same,GI50,HOP-62,8.31 µM
